This sample holds only a part of the variants without activity.
B1: tRNA (parent)
chain: GUUCCGUUGGCGUAAUGGUAACGCGUCUCCCUCCUAAGGAGAAGACUGCGGGUUCGAGUCCCGUACGGAACG

Variants of: B1
Assay: yeast fitness relative to wild type (ratio to wild type); higher = fitter; tRNA-Arg(CCU), competitive growth, 37 C, YPD
Outline: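 Start and end populations of a pooled competition were compared by 100-nucleotide paired-end sequencing of gene amplicons. The Saccharomyces cerevisiae strains carried tRNA-Arg(CCU) gene variants at the native genomic locus, synthesised with a 3% per-site mutation rate at 69 sites, and competed in YPD at 37°C for 24 hours in six parallel replicates. Darwinian fitness relative to wild type was based on the change in genotype frequencies. Genotypes required ≥ 100 starting reads, and estimates < 0.5 were set to 0.5.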

Row | Variant | yeast fitness
1 | A21C A42U U54A | ≤ 0.5
2 | A20U G51A U53G C60G | ≤ 0.5
3 | A21C C24A C31A U47A | ≤ 0.5
4 | A21C A37U G51A | ≤ 0.5
5 | A20U C29U C62A | 0.543
6 | A21C C30A A43G C61U | ≤ 0.5
7 | A20U G38C C61G A69G | ≤ 0.5
8 | A20U C34A U59A | 0.538
9 | A20U G23A C27U A65G G68C | ≤ 0.5
10 | A20U G48A U64C | 0.589
11 | A20U U35C C49U C55U U64C | 0.588
12 | A20U C29G G38C G39A A43C C60G A65C | ≤ 0.5
13 | A21C C24U A36C A57U | ≤ 0.5
14 | A20U G25A C60A A65U A70G | ≤ 0.5
15 | A20U C46U G63A | 0.777
16 | A21C C34U C49U A69U | 0.53
17 | A20U G39A G51C C55G | ≤ 0.5
18 | A20U C62G G63C | 0.601
19 | A20U C29U C30U U59A | 0.636
20 | A20U C34G A42G A43U A65G A70U | ≤ 0.5
21 | A20U C61G A65U | ≤ 0.5
22 | A21C C27A C33U A69C | 0.625
23 | A21C C29A G52C | 0.566
24 | A21C C24A G39A G56C A69U | ≤ 0.5

Row | Variant | yeast fitness
25 | A20U C22G C60G C66G | ≤ 0.5
26 | A20U C34U G51C C60U | ≤ 0.5
27 | A21C C27G U28A C29U C34U A57G G58C | ≤ 0.5
28 | A20U U28A A69U | 0.585
29 | A20U G38A | 0.69
30 | A20U G38C | 0.775
31 | A21C C30G C34G | 0.627
32 | A20U G39C G48C G52C U53A | ≤ 0.5
33 | A21C C24U A37C G39A C49G | ≤ 0.5
34 | A20U C29G | 0.721
35 | A20U C29U | 0.714
36 | A21C C29U U35A C61G | 0.707
37 | A20U C34G G48C G67A G68C | ≤ 0.5
38 | A21C C22U C31U C33U G67A | ≤ 0.5
39 | A20U C49G A69U | 0.677
40 | A20U C22A A45C U53A | 0.594
41 | A20U U26C C30A | ≤ 0.5
42 | A20U C46G | 1.07
43 | A21C C22A A45U G67A | ≤ 0.5
44 | A20U C29G C61U | ≤ 0.5
45 | A20U U35C A57G | 0.546
46 | A20U G25A A69C | 0.963
47 | A21C C22G A42C U47A U64C | ≤ 0.5
48 | A20U C34G A36C C55U A65U | ≤ 0.5

Row | Variant | yeast fitness
49 | A20U C34G G38C G50C C60A A70C | ≤ 0.5
50 | A20U U26A A43G | ≤ 0.5
51 | A21C C34G C60A | ≤ 0.5
52 | A21C A37G U59G | ≤ 0.5
53 | A20U C24A A40C G50C C66U | ≤ 0.5
54 | A20U G50A U59C G67C | ≤ 0.5
55 | A20U C33U G38C A40U G44C G51C C60U | 0.558
56 | A20U G23A C31U G39A G56A | ≤ 0.5
57 | A20U G56A | 0.922
58 | A21C C27U C55G | 0.617
59 | A20U G41A | 0.867
60 | A20U C22A C61A C62G | ≤ 0.5
61 | A20U C31U G38A A69C | ≤ 0.5
62 | A21C C27G C46A C55G | ≤ 0.5
63 | A20U U32C G38C A65G | ≤ 0.5
64 | A20U C29A C30U A36U A70C | 0.594
65 | A21C C24U G25C U26G U59A A70C | ≤ 0.5
66 | A21C C24G C33A A37G A69C | 0.645
67 | A20U C22U C46U A57G | ≤ 0.5
68 | A20U G25A G63A | 0.716
69 | A20U C22G | 0.633
70 | A21C C27U G48C | 0.547
71 | A21C A45U G52A | 0.503
72 | A21C C34G A43U | ≤ 0.5

Row | Variant | yeast fitness
73 | A21C C27U C34U G50C G52C C61U | ≤ 0.5
74 | A20U G23A C34A A36U | ≤ 0.5
75 | A21C C30G C55G A70G | 0.532
76 | A20U C24G C55A | ≤ 0.5
77 | A20U U32C | 0.882
78 | A20U U32A | 0.78
79 | A21C A43U C49U G68A | ≤ 0.5
80 | A20U U35C U59A | ≤ 0.5
81 | A20U G25A C66U | 0.761
82 | A21C C22G A57G | ≤ 0.5
83 | A21C C22U A43U | 0.538
84 | A20U C34G G48C U59C C61U | 0.791
85 | A20U C24U C29G C49G G63C | ≤ 0.5
86 | A21C C29G U59C | ≤ 0.5
87 | A20U G58A | 0.907
88 | A20U C27U U64C | 0.954
89 | A21C C30G A45G C66A | ≤ 0.5
90 | A20U C27U C30A C33G A42G G51C | 0.583
91 | A21C C33G A37U U64G | 0.617
92 | A20U C29G A45G A69U | 0.525
93 | A20U G25A | 1.03
94 | A20U C24G A45G U53A | ≤ 0.5
95 | A21C C27A G50C | ≤ 0.5
96 | A20U U26A A65C G67C | 0.563

Row | Variant | yeast fitness
97 | A20U C62U A70U | 0.65
98 | A20U C46U A69C | 0.744
99 | A21C C30U A36C | ≤ 0.5
100 | A21C C24U A36C | 0.592
101 | A20U C33U C61U A70U | ≤ 0.5
102 | A20U C34G A42G A43U G67A | ≤ 0.5
103 | A21C C31G C66U | ≤ 0.5
104 | A21C C33U C55U A57C C61A | ≤ 0.5
105 | A20U C30U | 0.783
106 | A20U G67U | 0.681
107 | A21C A45U | 0.631
108 | A20U C49U A65C | 0.655
109 | A20U G25C C60G | 0.676
110 | A21C C24U U32A A65C | ≤ 0.5
111 | A20U G23C A45U G58A A70C | ≤ 0.5
112 | A21C C22A C34G G44C C62A | 0.606
113 | A21C A45U U47A U53A | ≤ 0.5
114 | A20U G23A A57C | ≤ 0.5
115 | A21C A65U G68C | ≤ 0.5
116 | A21C C22A C30U G48C | ≤ 0.5
117 | A21C C34U G56A | 0.551
118 | A21C C31G C33G G44A C66U | 0.526
119 | A21C A57C C62A | ≤ 0.5
120 | A21C C27U A45G | 0.584

Row | Variant | yeast fitness
121 | A20U U64C A69C | 0.657
122 | A21C A57U | 0.752
123 | A21C C30U G38A | ≤ 0.5
124 | A20U C22G G23A A43U G48A | ≤ 0.5
125 | A20U C34U A40U | ≤ 0.5
126 | A20U U35A G44C | ≤ 0.5
127 | A21C C31U G38A G39C C49G | ≤ 0.5
128 | A20U G23A A65G G68C | 0.513
129 | A20U C29G A43U C66U | ≤ 0.5
130 | A20U U35C A36G | 0.592
131 | A20U C24U G48A C55U C60G | ≤ 0.5
132 | A20U C33A C55U C61A | ≤ 0.5
133 | A21C C34G | 0.577
134 | A20U U47A A69U | 0.619
135 | A20U U64C | 0.902
136 | A20U U64A | 0.821
137 | A20U C27A A40G A69U | ≤ 0.5
138 | A21C A70G | 0.861
139 | A21C A70U | 0.894
140 | A21C A42U | 0.639
141 | A20U G23A C61U | 0.561
142 | A20U U26C U47C A70G | 0.603
143 | A20U C34G A42G A43U G63A A65G | ≤ 0.5
144 | A21C C27A A37G A45C | 0.529

Row | Variant | yeast fitness
145 | A21C C34U U35C | ≤ 0.5
146 | A21C A45C C49U U54C | ≤ 0.5
147 | A21C C22G A42C U47A | ≤ 0.5
148 | A20U C27G | 0.642
149 | A21C A45C C49U U64C | ≤ 0.5
150 | A20U C29G C33U A65C C66U | ≤ 0.5
151 | A20U G38A A70G | 0.516
152 | A20U C27G C34A C46G C55A | ≤ 0.5
153 | A21C C31A A65C | ≤ 0.5
154 | A20U C29U C30U U59A G67A | ≤ 0.5
155 | A21C A45U G52A C62A | ≤ 0.5
156 | A21C C22A C24U U32A C62G | ≤ 0.5
157 | A21C C22A C24U A36C | ≤ 0.5
158 | A20U C24U A42U C46A C55U C61G A69C | 0.59
159 | A20U U47C C60G A65U A70G | 0.573
160 | A20U C34G A42G A43U A65G | 0.573
161 | A21C C46U C61G | ≤ 0.5
162 | A21C C27U C49U | 0.679
163 | A20U C30G G63A | ≤ 0.5
164 | A21C C22U C46U G48A G56A C60A C62A | ≤ 0.5
165 | A21C C49A | 0.742
166 | A21C C49G | 0.732
167 | A20U G44A | 0.662

— the RNAGym collection of RNA variant scans (doi:10.1126/science.aae0568)
